Published values pooled from the literature.
BTK: Tyrosine-protein kinase BTK (BTK, Homo sapiens, UniProt Q06187)

Structure (SMILES)	target	test	conditions	measurement	result
Oc1cccc(-c2nc(N3CCOCC3)c3oc4ncccc4c3n2)c1	BTK	enzyme activity, inhibitor	10 µM	remaining activity	82%
Cc1ccc(NC(=O)c2ccc(C)c(C(F)(F)F)c2)cc1C#Cc1nn(C2CCC(O)CC2)c2ncnc(N)c12 (centres unmarked)	BTK	cell-free assay	10 µM	remaining signal	10%
COc1ccc2c(c1)O[C@@H](c1ccc(OC)c(OC)c1)C[C@H]2NC(=O)C1(c2ccc3c(c2)OC(F)(F)O3)CC1	BTK	cell-free assay, competition with immobilised ligand	1 µM	remaining binding	81%
NC(=O)[C@H]1CCN(c2ncnc(N)c2F)C[C@@H]1N1CCC[C@@H](Nc2cc(Cl)cc(C(F)(F)F)c2)C1=O	Tyrosine-protein kinase BTK (BTK, Homo sapiens, UniProt Q06187, C481S)	binding in cells	–	residence time	16 min
CNCc1ccccc1-c1csc([C@H](C)Nc2nc(C)nc3cc(OC)c(OC)cc23)c1	BTK	cell-free assay, competition with immobilised ligand	1 µM	remaining binding	89%
O=C1NC(=O)c2cc(Nc3ccc(F)cc3)c(Nc3ccc(F)cc3)cc21	BTK	cell-free assay	0.5 µM	remaining signal	94.3%
Cc1cc(NC(=O)c2cccc(S(F)(F)(F)(F)F)c2)cc(-n2ccn3nc(-c4cccnc4)cc23)c1	BTK	cell-free assay, competition with immobilised ligand	1 µM	remaining binding	83.8%
COc1cc(Nc2cnc(C#N)c(O[C@H](C)CN(C)C)n2)ncc1-c1cnn(C)c1	BTK	enzyme activity, inhibitor, radiometric	10 µM	remaining activity	60%
CC(=O)N1CCC(c2ccc(C(=O)NC(=N)N)cc2C(F)(F)F)CC1	BTK	cell-free assay, competition with immobilised ligand	1 µM	remaining binding	100%
CC(C)(C)c1nc2c(s1)c1nc(N)ncc1c1ccc(NS(=O)(=O)c3c(F)cccc3F)c(F)c12	BTK	enzyme activity, inhibitor, radiometric	1 µM	remaining activity	75%
Oc1cccc(-c2nc(N3CCOCC3)c3oc4ncccc4c3n2)c1	BTK	cell-free assay	0.5 µM	remaining signal	95.2%
COc1cc(Cl)c(C(=O)N[C@@H](CN[C@H]2CC[C@@H](N)CC2)Cc2ccc(C#N)cc2)cc1-c1ccc(CN[C@H](C)c2ccc(C)cc2)o1	BTK	enzyme activity, inhibitor	1 µM	remaining activity	114%
O=C(NCc1ncc(C(F)(F)F)cc1Cl)c1ccc2c(c1)C1(CCS(=O)(=O)CC1)[C@@H](C1CC1)N2S(=O)(=O)c1ccc(F)cc1	BTK	cell-free assay, competition with immobilised ligand	1 µM	remaining binding	73%
COc1cc2c(N3CCN(C(=O)Nc4ccc(OC(C)C)cc4)CC3)ncnc2cc1OCCCN1CCCCC1	BTK	cell-free assay	0.5 µM	remaining signal	102%
Cc1cnc(NC2CCOCC2)nc1-n1cnc(C(=O)NC(CN)c2cc(F)cc(Cl)c2)c1 (centres unmarked)	Tyrosine-protein kinase BTK (BTK, Homo sapiens, UniProt Q06187, R28H)	enzyme activity, inhibitor, radiometric	1 µM	remaining activity	99%
CN(C)C1CCN(CC#Cc2nn(C3CCCC3)c3nc(NCc4ccccc4)ncc23)C1 (centres unmarked)	BTK	enzyme activity, inhibitor, FRET	1 µM	inhibition	5%
Cc1cc(NC(=O)c2cccc3cc(-c4cccc5[nH]nc(N)c45)ccc23)ccc1F	BTK	enzyme activity, inhibitor	0.1 µM	activity vs control	99%
C=CC(=O)N1CCC[C@@H]1Cn1nc(-c2ccc(Oc3ccccc3)cc2F)c2c(N)ncnc21	BTK	enzyme activity, inhibitor	–	kinact	0.0034 s⁻¹
NS(=O)(=O)c1cc(NC(=O)C2(c3ccccc3Cl)CC2)ccc1Oc1cccc(Cl)c1	BTK	cell-free assay, competition with immobilised ligand	1 µM	remaining binding	88%
CC(C)(C=C(C#N)C(=O)N1CCC[C@H]1Cn1nc(-c2ccc(Oc3ccccc3)cc2F)c2c(N)ncnc21)N1CCOCC1	BTK	enzyme activity, inhibitor	–	kinact	0.0048 s⁻¹
CNC(=O)c1ccc(Nc2ncc(C(F)(F)F)c(NCc3nccnc3N(C)S(C)(=O)=O)n2)cc1	BTK	cell-free assay, competition with immobilised ligand	0.1 µM	remaining binding	83%
CC(C)(C)C(=O)c1sc(NC2CCCCC2)nc1N	BTK	enzyme activity, inhibitor	10 µM	remaining activity	79%
Cc1noc([C@H]2C[C@@H](c3ccc(C(F)(F)F)cc3)CN(C(=O)N3CCS(=O)(=O)C3)C2)n1	BTK	cell-free assay, competition with immobilised ligand	1 µM	remaining binding	96%
O=C(Nc1cnn(-c2csc(C(=O)NC3COC3)c2)c1)Nc1c(F)cccc1Cl	BTK	enzyme activity, inhibitor	5 µM	remaining activity	89.3%
Nc1nc(NC2CCCCC2)sc1C(=O)c1ccccc1	BTK	enzyme activity, inhibitor	10 µM	remaining activity	75%
COc1ccc(F)cc1C(=O)NCc1ccc(-c2nn([C@@H](C)C(F)(F)F)c(N)c2C(N)=O)cc1	BTK	binding, SPR	–	kon	82000 M⁻¹ s⁻¹
